Measurements as given in the array DNA melting data of Ke et al. (doi:10.1101/2024.01.08.574731).

Assays:
[1] = folding enthalpy; higher = less favourable; fluorescence melt of hairpins on a sequencing array, two-state fit; settings: sodium 0.088 M
In short: (§1)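 In 50 mM Na-HEPES pH 8.0 containing 25 mM NaCl, hairpins from the library on a sequenced MiSeq flow cell were imaged for Cy3 fluorescence at 2.5 °C steps up to 60 °C, with Cy3 and quencher oligos annealed. After normalisation to pre-quench Cy3 and to control constructs, two-state fits with bootstrapping gave melting temperature and folding enthalpy. Four replicates were combined by inverse-variance weighting, and fitted temperatures were shifted up by 9.35 °C to match UV melts.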

[2] = melting temperature; fluorescence melt of hairpins on a sequencing array, two-state fit, raised by 9.35 °C to match UV melts; settings: sodium 0.088 M
In short: as §1

Sequence | folding enthalpy [1] [kcal/mol] | Tm [2] [°C]
GCCGTGCGAAAGCTCCGC ((.(.((....)).).)) | -11.2 | 40.4
GCCGTGGGAAACCACGAC (.(((((....))))).) | -14.8 | 52
GCCGTTCCGAAAGGAGGC (((..(((....)))))) | -24.4 | 50.7
GCCGTTGGAAACAGCGGC ((((.((....)).)))) | -39.8 | 60.3
GCCGTTGGAAACGATGGC (((.(.(....).).))) | -23.1 | 42.9
GCCTAAGGAAACTTGGGC (((.(((....))).))) | -37 | 48.9
GCCTAATCGAAAGATGGC (((..(((....)))))) | -27.4 | 44.1
GCCTACGAAAGTACGGC ((((((....))).))) | -28.8 | 51.5
GCCTACGGAAACGTAAGC ((.((((....)))).)) | -19.8 | 36.1
GCCTAGCGAAAGCTAAGC ((.((((....)))).)) | -17.1 | 48.9
GCCTAGCGAAAGCTCTGC ((..(((....)))..)) | -11.7 | 34.3
GCCTAGCGAAAGCTGGC (((.(((....)))))) | -29.2 | 64.8
GCCTAGCGAAAGCTTTGC ((..(((....)))..)) | -12 | 33.4
GCCTAGGCGAAAGCCGGC (((..(((....)))))) | -13.3 | 65.8
GCCTAGGGAAACCCAGGC ((((.((....)).)))) | -31.6 | 50.6
GCCTAGGGAAACTTAGGC (((((.(....).))))) | -31.6 | 47.5
GCCTATGGAAACATAAGC ((.((((....)))).)) | -15.6 | 27.6
GCCTCATCGAAAGATGGC (((..(((....)))))) | -10.1 | 43.8
GCCTCCCGAAAGGGTGGC (((.(((....))).))) | -36.1 | 67.9
GCCTCCGAAAGGACCGGC ((((((....)))..))) | -25 | 43.1
GCCTCCGGAAACGGGGGC (((.(((....))).))) | -31 | 67.1
GCCTCCTCGAAAGAGGGC (((..(((....)))))) | -9.35 | 43.9
GCCTCGCGAAAGCAAGGC ((((.((....)).)))) | -30 | 65.1

Sequence | folding enthalpy [1] [kcal/mol] | Tm [2] [°C]
GCCTCGCGAAAGCCAAGC ((.(.((....)).).)) | -6.14 | 28.4
GCCTCGCGAAAGCGAAGC ((.((((....)))).)) | -18.7 | 56.5
GCCTCGCGAAAGCTAGGC ((((.((....)).)))) | -33 | 65.2
GCCTCGCGAAAGCTCGGC (((..((....))..))) | -26.6 | 46.4
GCCTCGCGAAAGCTGGGC (((..((....))..))) | -22.2 | 55.4
GCCTCGGCGAAAGCCGGC (((..(((....)))))) | -4.13 | 54.4
GCCTCGGGAAACCAAGGC ((((.((....)).)))) | -34.9 | 47.6
GCCTCGGGAAACCGAAGC ((.((((....)))).)) | -23.9 | 44.6
GCCTGAACGAAAGTTGGC (((..(((....)))))) | -23.2 | 45.5
GCCTGAGGAAACTCGGGC (((.(((....))).))) | -40.8 | 57.4
GCCTGCGAAAGCACCGGC ((((((....)))..))) | -18.5 | 46.6
GCCTGCGAAAGCACGGC ((((((....))).))) | -29.7 | 63.2
GCCTGCGAAAGCATCGGC ((((((....)))..))) | -19.1 | 47.2
GCCTGGCGAAAGCAGGGC (((..((....))..))) | -26.7 | 65.6
GCCTGGCGAAAGCCCGGC (((.(((....))).))) | -35.3 | 59.4
GCCTGGCGAAAGCCCTGC ((..(((....)))..)) | -12.2 | 32.6
GCCTGGCGAAAGCCGCGC ((..(((....)))..)) | -16.8 | 52.3
GCCTGGCGAAAGCCTAGC ((..(((....)))..)) | -12.8 | 41
GCCTGGCGAAAGCGCGGC (((..((....))..))) | -19 | 57.1
GCCTGGCGAAAGCTTGGC (((..((....))..))) | -26.5 | 59.4
GCCTGGGGAAACCTGGGC (((..((....))..))) | -32.3 | 50.3
GCCTGGGGAAACTCAGGC (((((.(....).))))) | -36 | 58.4
GCCTGTACGAAAGTAGGC (((..(((....)))))) | -29.1 | 48.9

Sequence | folding enthalpy [1] [kcal/mol] | Tm [2] [°C]
GCCTGTGGAAACACGGGC (((.(((....))).))) | -41 | 61.9
GCCTTAACGAAAGTTGGC (((..(((....)))))) | -26.5 | 43.7
GCCTTACCGAAAGGTGGC (((..(((....)))))) | -23.6 | 48.8
GCCTTATCGAAAGATGGC (((..(((....)))))) | -28.7 | 42.6
GCCTTCCCGAAAGGGGGC (((..(((....)))))) | -17.2 | 47.7
GCCTTCGAAAGAAAGGGC ((((((....)))..))) | -29.4 | 43.1
GCCTTCGAAAGAAATGGC ((((((....)))..))) | -24.6 | 38.5
GCCTTCGAAAGAACCGGC ((((((....)))..))) | -19.4 | 33.9
GCCTTCGAAAGAATAGGC ((((((....)))..))) | -28.8 | 44.8
GCCTTCGGAAACGAAAGC ((.((((....)))).)) | -22 | 40.4
GCCTTCGGAAACGGAGGC ((((.((....)).)))) | -40.4 | 58.6
GCCTTGCGAAAGCAGGC (((.(((....)))))) | -24 | 66.7
GCCTTGCGAAAGCCACGC ((.(.((....)).).)) | -7.87 | 46.8
GCCTTGCGAAAGCGACGC ((.(.((....)).).)) | -10.5 | 48.2
GCCTTGCGAAAGCTCGGC (((..((....))..))) | -21.9 | 53.1
GCCTTGCGAAAGCTGGGC (((..((....))..))) | -25.9 | 62.6
GCCTTTGAAAAAAGGC ((((((....)))))) | -32.6 | 59.2
GCCTTTGGAAACAGAGGC ((((.((....)).)))) | -31.1 | 48.2
GCGAAACTTCGC ((((....)))) | -19.9 | 51.1
GCGAAAGCTCGC ((((....)))) | -11 | 56.8
GCGAAATCGAAAGATCGC (((..(((....)))))) | -28.1 | 47.5
GCGAAATCTCGC ((((....)))) | -20.3 | 45.2
